Test results reported in ChEMBL document CHEMBL4433264, “Novel hydrophilic galactose-conjugated chlorin e6 derivatives for photodynamic therapy and fluorescence imaging” (Bioorg Med Chem Lett, 2019).

What was measured:
[1] = Drug penetration in human HeLa cells at 10 uM measured after 40 mins by fluorescence microscopy; assay type: ADME, cell-based
Method in brief: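 HeLa cells were incubated for 40 min with compound at 10 μM, alongside untreated cells. Uptake was judged by intracellular red fluorescence under fluorescence microscopy, paired with light micrographs of the same fields.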

[2] = Dark toxicity in human HeLa cells assessed as reduction in cell viability; assay type: cell-based
Method in brief: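 HeLa cells were grown in DMEM/F12 with 10% FBS, without antibiotics, at 37 °C and 5% CO2, and exposed to compound without irradiation. Live cells were counted by fluorometric microculture cytotoxicity assay (FMCA), with 10 independent microcultures per concentration. Outliers were screened by Grubbs criterion, and IC50 was derived from concentration versus survival index (±SE).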

[3] = Aqueous solubility of the compound by UV spectroscopy; assay type: physicochemical; conditions: buffer
HeLa = assay: Phototoxicity in human HeLa cells assessed as reduction in cell viability in presence of irradiation with LED light at 12 J/cm2; assay type: functional, cell-based; conditions: light or radiation study
Method in brief: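 HeLa cells were cultured in DMEM/F12 with 10% FBS, antibiotic-free, at 37 °C and 5% CO2. Compound-treated cells were irradiated with a 660 nm LED at 12 J/cm2. Viable cells were quantified by FMCA using 10 independent microcultures per concentration. Grubbs criterion removed artifacts before IC50 was calculated from concentration versus survival index (±SE).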

[4] = Potency index, ratio of IC50 for dark toxicity in human HeLa cells to IC50 for phototoxicity in human HeLa cells in presence of irradiation with LED light at 12 J/cm2; assay type: cell-based; conditions: read-out: Ratio IC50
Method in brief: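 The index is dark IC50 divided by photoinduced IC50 in HeLa cells. Both IC50 values come from FMCA viability readings (10 microcultures per concentration, Grubbs outlier check, fit of concentration versus survival index). The phototoxicity arm used 660 nm LED irradiation at 12 J/cm2.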

| Drug uptake [1] | solubility [3] | Compound | IC50 [2] | IC50 (HeLa) | selectivity ratio [4] |
| --- | --- | --- | --- | --- | --- |
| Active | Soluble | C=Cc1c(C)c2cc3nc(c(CC(=O)OC)c4[nH]c(cc5nc(cc1[nH]2)C(C)=C5CC)c(C)c4C(=O)NCCN(C[C@H]1OC(O)[C@H](O)[C@@H](O)[C@H]1O)C[C@H]1OC(O)[C@H](O)[C@@H](O)[C@H]1O)[C@@H](CCC(=O)OC)[C@@H]3C (some centres undefined) | 6.1 µM | 1.11 µM |  |
| Active | Soluble | C=Cc1c(C)c2cc3nc(c(CC(=O)OC)c4[nH]c(cc5nc(cc1[nH]2)C(C)=C5CC)c(C)c4C(=O)NCCN(C[C@H]1OC(O)[C@H](O)[C@@H](O)[C@H]1O)C[C@H]1OC(O)[C@H](O)[C@@H](O)[C@H]1O)[C@@H](CCC(=O)NCCN(C[C@H]1OC(O)[C@H](O)[C@@H](O)[C@H]1O)C[C@H]1OC(O)[C@H](O)[C@@H](O)[C@H]1O)[C@@H]3C (some centres undefined) | 59.6 µM | 1.57 µM | 38 |
| Active | Soluble | C=Cc1c(C)c2cc3nc(c(CC(=O)OC)c4[nH]c(cc5nc(cc1[nH]2)C(C)=C5CC)c(C)c4C(=O)NCCN(C[C@H]1OC(O)[C@H](O)[C@@H](O)[C@H]1O)C[C@H]1OC(O)[C@H](O)[C@@H](O)[C@H]1O)[C@@H](CCC(=O)O)[C@@H]3C (some centres undefined) | 39 µM | 1.24 µM | 31 |
